# Screening results deposited in PubChem BioAssay by several laboratories.
# JMJD2C inh = human JMJD2C demethylase inhibition | Q9H3R0 | GST-JMJD2C(1-420) H3K9me3 demethylation, DELFIA europium | inhibition, % at 2.35 µM | hit rate 0.069% among 330,000;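 active = more than half of a compound's replicate wells show inhibition beyond 50%, single wells judged on their own value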;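 also: signal counts dimethyl H3K9 product captured on neutravidin plate; 0% = median of DMSO wells and 100% = 0.3 times that DMSO median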
# Target sequence (Q9H3R0 1-420 limits assumed): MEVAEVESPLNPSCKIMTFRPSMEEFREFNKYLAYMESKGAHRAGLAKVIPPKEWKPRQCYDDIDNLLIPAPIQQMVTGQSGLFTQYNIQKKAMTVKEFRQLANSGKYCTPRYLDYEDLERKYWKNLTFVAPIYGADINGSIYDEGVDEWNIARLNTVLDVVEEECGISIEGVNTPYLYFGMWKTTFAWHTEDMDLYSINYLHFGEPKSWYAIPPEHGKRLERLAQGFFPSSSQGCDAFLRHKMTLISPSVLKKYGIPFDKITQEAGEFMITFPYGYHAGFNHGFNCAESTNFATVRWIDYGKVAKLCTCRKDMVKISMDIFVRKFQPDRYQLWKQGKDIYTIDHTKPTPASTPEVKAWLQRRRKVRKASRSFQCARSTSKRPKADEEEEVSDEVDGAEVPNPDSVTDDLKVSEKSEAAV
# p-CIP stab down = p/CIP protein destabilization. Q05BA5. F442A p/CIP-EGFP cells, EGFP fluorescence, 16 h. decrease of EGFP signal, % at 10 µM. hit rate 0.01% among 290,000;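 active = EGFP signal decrease of at least 30% at 10 µM or well 3 SD below plate mean, unless failing retest; inactive = the rest, including hits failing retest or dose response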
# VLA-4 inh = inhibition in a human VLA-4 binding assay | inhibition, % (about 7 µM as worked out from the volumes in the protocol) | P13612 | AID 2557 | hit rate 0.2% among 330,000 | VLA-4 expressing cells, ligand binding flow cytometry; in the data active = inhibition above about 50%
# Arr AP2 block = inhibitors of human beta-arrestin and AP2 interaction. hit rate 0.31% among 340,000. inhibition, % at 10 µM. AID 504490. FITC-arrestin peptide / GST-AP2 beads, flow cytometry; AP2 beta2 appendage carries R879A mutation;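 active = inhibition above a set limit, near 3 SD of compounds lacking own fluorescence, cut at about 54% in these data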;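 also: plate controls were DMSO wells for no effect and 5 µM unlabelled arrestin peptide for full effect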
#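 Assay system: GST-AP2 R879A bound to glutathione beads, E. coli-expressed; Medium: PBS with 0.05% Tween 20 and 0.1% BSA; Also added: fluorescein-tagged arrestin peptide at 50 nM final; Timing: 12 min plus 1 h, RT; Measured by: flow cytometry, FL1 (488/535 nm); Evaluation: percent drop in bead-associated FITC signal.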
# Arr-AP2 CP1 = inhibitors of human beta-arrestin and AP2 interaction. shares compounds with Arr AP2 block. AID 504908. GST-AP2 beads, FITC arrestin peptide binding, flow cytometry; GST-fused beta2-adaptin appendage, R879A mutant. hit rate 2% among 1,300. inhibition, % at 10 µM;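 active = inhibition above a set limit, roughly 3 SD of non-fluorescent compound noise, cut at about 38% in these data; inactive = inhibition at or below that limit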;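 also: loss of bead fluorescence from 50 nM FITC arrestin peptide bound to appendage; 0% = negative control wells and 100% = excess unlabelled arrestin peptide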
# GST GSH counter = counter-screen for beta-arrestin AP2 inhibitors: GST-GSH bead binding; GST-fluorescein binding to GSH beads, fluorescence; inhibition, % at 10 µM; hit rate 2% among 1,300; shares compounds with Arr AP2 block;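 active = inhibition above 50%, about 3 SD of the inhibition seen with non-fluorescent compounds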;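 also: fluorescein maleimide labelled GST captured on 4 micron glutathione beads; higher means more loss of bead fluorescence from quenching or blocked binding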
# The depositor's hits bear a star; i = inactive; · = no result shown. Rows were chosen to be rich in hits. Some 0.57% of all compounds tested hit in one or more screens of this group.
SMILES,JMJD2C inh,p-CIP stab down,VLA-4 inh,Arr AP2 block,Arr-AP2 CP1,GST GSH counter
CC(=O)Nc1ccc(-n2cnnn2)cc1,3,-3,0,-4,·,·
COc1ccc(C(=O)NCc2ccc3c(c2)cc(C)n3C)cc1OC,-5,-6,6,35,·,·
O=C(O)CSc1nc2sc3c(c2c(=O)n1-c1ccccc1)CCC3,-9,-6,-1,5,·,·
O=C(C1CC1)N(CCN(Cc1ccccc1)C(=O)C1CC1)Cc1ccccc1,38,-5,-1,1,·,·
Cc1noc(C)c1S(=O)(=O)Nc1ccc2c(c1)C(=O)N([C@H](C)CO)C[C@H](C)[C@@H](CN(C)Cc1ccc(C(=O)O)cc1)O2,·,·,6,60*,7,10
CCOC(=O)n1cc(C(=O)c2ccccc2O)cn1,-13,-20,28,20,·,·
N=C1C(c2nc3ccccc3[nH]2)=C(O)CN1c1ccc(F)cc1,16,-17,-13,5,·,·
CCN(CC)c1ccc(/C=N/NC(=O)c2ccco2)c(O)c1,9,-13,8,8,·,·
CNC(=O)C(=O)Nc1ccc2c(c1)N(S(=O)(=O)c1cccs1)CCC2,-2,·,17,1,·,·
CCOC(=O)C1=C(COC(=O)Cc2ccc(Br)cc2)NC(=O)NC1C (stereo not drawn),-9,-21,7,3,12,-5
O=c1cc2oc3cc(O)c(O)cc3c(-c3ccccc3O)c-2cc1O,·,-82,·,-3,·,·
Nc1ncc(-n2cncn2)c(-c2ccc(Cl)cc2)n1,-1,-11,6,56*,-11,-2
CCN(CC)C(=O)CSc1nnc2nnc3cc(C)ccc3n12,7,-1,-3,57*,-1,0
CC1=NN(C(=O)Cc2ccc([N+](=O)[O-])cc2)C(O)(C(F)(F)C(F)(F)F)C1 (stereo not drawn),7,8,2,-4,·,·
COc1ccc(Nc2cc(C)c3ccc(O)cc3n2)cc1,-4,2,23,2,·,·
CCOC(=O)c1c(NC(=O)c2ccc(Br)o2)sc(C)c1CC,7,-5,3,98*,0,-10
CC1CCCC(NC(=O)CN2CCN(S(=O)(=O)c3ccc(Br)s3)CC2)C1C (stereo not drawn),·,·,·,64*,-12,-8
CC(C)(C)OC(=O)C[C@H]1C/C=C\C[C@@H](CC(=O)N(CCO)Cc2ccccc2)C(=O)NC[C@H](c2ccccc2)OC1=O,3,·,7,9,·,·
COc1cc(/C=N/Nc2nc(N3CCCC3)nc(N3CCCC3)n2)ccc1O,-6,4,0,13,·,·
COc1ccc(-n2c(SCC(=O)Nc3cc(C)on3)nc3c([nH]c4ccccc43)c2=O)cc1,2,-20,-12,8,·,·
CCOC(=O)C(=Cc1ccc(OCc2ccc([N+](=O)[O-])cc2)c(OC)c1)C(=O)OCC,-6,-10,12,81*,-21,-6
COc1cc2c(cc1NC(=O)CSc1ccc(Cl)cc1)oc1ccccc12,11,-3,18,0,-9,10
CCn1cc(C(=O)Nc2ccc(C)c([N+](=O)[O-])c2)cn1,9,3,4,57*,-2,-4
CCN(CC)C(=O)Nc1c(C)n(C)n(-c2ccccc2)c1=O,-10,-1,-1,65*,0,-3
CCSc1nnc(-c2sc3nnc(-c4ccccc4)c(-c4ccccc4)c3c2N)o1,5,-165,13,73*,19,13
SMILES,JMJD2C inh,p-CIP stab down,VLA-4 inh,Arr AP2 block,Arr-AP2 CP1,GST GSH counter
CCOC(=O)C1CCN(c2cc3c(cc2NC(=O)c2ccc(F)cc2)n(C)c(=O)n3C)CC1,-2,7,13,36,-9,-5
CCOC(=O)C1=C(COC(=O)COc2ccc(OCC)cc2)NC(=O)NC1C (stereo not drawn),0,·,2,16,-8,-7
COc1ccc(NC(=O)CC(C)CC(=O)NCc2ccccc2)c(OC)c1 (stereo not drawn),1,-10,0,62*,0,0
C/C(=N\NC(=O)CNC(=O)c1ccc2c(c1)OCO2)c1ccco1,2,-9,13,2,·,·
CCCCN1C(=O)CN(CCc2ccccc2)C(=O)C1c1ccc(OC)cc1 (stereo not drawn),24,1,-8,-6,·,·
COc1ccc2nc(-c3ccccc3)cc(C(=O)OCC(=O)N3CCCCC3)c2c1,-2,·,8,28,·,·
CCOC(=O)C1=C(COC(=O)CSc2ccc(Br)cc2)NC(=O)NC1C (stereo not drawn),-7,·,6,-6,·,·
O=C(CSc1cccc[n+]1[O-])NC(=O)c1ccc(OC(F)F)cc1,6,14,13,54*,-9,-2
COc1ccccc1-c1noc2ncnc(Nc3cccc(C)c3)c12,1,-9,0,7,·,·
C[C@@H](C(=O)Nc1ccc2c(c1)OCO2)n1c(=O)[nH]c2ccccc2c1=O,3,-14,7,4,-3,-4
Cc1cc(NC(=O)/C=C/c2ccccc2Cl)n(-c2nc3ccccc3[nH]2)n1,-1,-6,14,101*,-4,-5
COc1ccc(NC(=O)CCCn2c(=S)[nH]c3ccccc3c2=O)cc1,-5,-11,-22,2,·,·
COc1ccc(NC(=O)C2CCCN(S(=O)(=O)c3c(C)[nH]c(=O)[nH]c3=O)C2)cc1Cl (stereo not drawn),3,-1,-4,1,·,·
Cc1cc(NC(=O)CC2CCCC2)n(-c2nc3ccccc3[nH]2)n1,4,-11,-6,7,·,·
O=C(COC(=O)c1ccc(F)cc1F)c1ccc[nH]1,·,·,·,72*,-4,2
O=C(C[C@H]1C[C@H](C(=O)N2CCCCC2)[C@@]2(CCc3ccccc3)c3[nH]c4cc(-c5ccco5)ccc4c3CCN2C1=O)NCCC1=CCCCC1,·,·,·,57*,-3,-6
Cc1nn(-c2ccc([N+](=O)[O-])cc2)c2c1C(c1cccc(Br)c1)N1C(=N2)C(=O)Nc2ccccc21 (stereo not drawn),-14,-8,0,7,·,·
Cc1ccc(/C=C/C(=O)NC(C)c2ccccc2)cc1 (stereo not drawn),0,5,8,22,·,·
CCCn1c(SCC(=O)Nc2ccc(F)c(Cl)c2)nc(O)cc1=O,-6,·,2,55*,-7,-6
COC(=O)c1ccccc1N/C=C1\CCc2c(c(C)nn2-c2ccccn2)C1=O,9,-17,-16,56*,55*,15
CCOc1ccc2nc(NC(=O)CS(=O)(=O)c3ccccc3)sc2c1,2,-4,14,81*,4,-2
O=C(Nc1ccc(F)cc1)N(CCCN1CCOCC1)Cc1cc2cc3c(cc2[nH]c1=O)OCO3,-5,-20,-6,68*,-7,-6
O=C(Nc1ccc(F)cc1)Nc1nnc(COc2ccccc2F)s1,9,12,0,106*,-8,34
